In ChEMBL document CHEMBL2424585, “Biological evaluation of hyperforin and its hydrogenated analogue on bacterial growth and biofilm production” (2013):
Values after ≈ are worked out from the molar mass of the structure shown. Active and inactive are the calls of the source. No cut-off for these calls is given here.

Experiments:
Format in all cases: functional
Staphylococcus aureus [1] = assay: Antibacterial activity against methicillin-resistant Staphylococcus aureus Ig5 clinical isolate assessed as reduction of microorganisms in biofilm at 25 ug/ml after 18 hrs by XTT assay relative to untreated control; parameters: scale not given: the % may be the effect or the level left
Procedure, shortened: (§1)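 Mature 24 h biofilms grown in TSB + 2% glucose were PBS-rinsed and exposed to the stated concentration for 18 h at 37 °C with shaking. Metabolic activity was then measured by XTT (1 mg/mL in PBS) with menadione, 2 h at 37 °C in the dark, absorbance 492 nm. Activity is expressed as OD relative to untreated TSB biofilms. Triplicate.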

Enterococcus faecalis [2] = assay: Antibacterial activity against Enterococcus faecalis ATCC 29212 assessed as reduction of microorganisms in biofilm at 25 ug/ml after 18 hrs by XTT assay relative to untreated control; parameters: scale not given: the % may be the effect or the level left; procedure, shortened: as §1
Staphylococcus aureus [3] = assay: Antibacterial activity against Staphylococcus aureus ATCC 43300 assessed as reduction of microorganisms in biofilm at 25 ug/ml after 18 hrs by XTT assay relative to untreated control; parameters: scale not given: the % may be the effect or the level left; procedure, shortened: as §1
Staphylococcus aureus [4] = assay: Antibacterial activity against Staphylococcus aureus ATCC 29213 assessed as reduction of microorganisms in biofilm at 25 ug/ml after 18 hrs by XTT assay relative to untreated control; parameters: scale not given: the % may be the effect or the level left; procedure, shortened: as §1
Staphylococcus aureus [5] = assay: Antibacterial activity against methicillin-resistant Staphylococcus aureus Ig5 clinical isolate after 18 hrs by XTT assay
Procedure, shortened: (§2)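 Mature biofilms grown in TSB + 2% glucose from ~10^5 cfu/mL: 4 h shaken adhesion at 37 °C, medium replaced, then 24 h at 37 °C. Rinsed with PBS, then serial dilutions (150–18.7 or 25–6.25 μg/mL; PEG-200 vehicle for one agent) added for 18 h at 37 °C with shaking. Viability read by XTT–menadione, 2 h dark, 492 nm. MBIC = lowest concentration with no detectable biofilm growth. Triplicate.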

Enterococcus faecalis [6] = assay: Antibacterial activity against Enterococcus faecalis ATCC 29212 after 18 hrs by XTT assay; procedure, shortened: as §2
Staphylococcus aureus [7] = assay: Antibacterial activity against Staphylococcus aureus ATCC 29213 after 18 hrs by XTT assay; procedure, shortened: as §2
Staphylococcus aureus [8] = assay: Antibacterial activity against methicillin-resistant Staphylococcus aureus ATCC 43300 after 18 hrs by XTT assay; procedure, shortened: as §2
Escherichia coli = assay: Antibacterial activity against Escherichia coli ATCC 25922 after 18 hrs by MTT assay
Procedure, shortened: (§3)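 Broth microdilution MIC per CLSI M7-A6. Serial 2-fold dilutions in cation-adjusted Mueller-Hinton broth (20 mg/L Ca2+, 10 mg/L Mg2+), ranging 16 to 0.25 μg/mL (DMSO stock) or 256 to 0.25 μg/mL (ethanol stock). Inoculum 5 × 10^5 cfu in saline. Incubated 37 °C, 18 h. Growth detected by MTT colour change. MIC = lowest concentration with no visible growth.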

Enterococcus faecalis [9] = assay: Antibacterial activity against Enterococcus faecalis ATCC 29212 after 18 hrs by MTT assay; details: ATCC 29212, 18 h; procedure, shortened: as §3
Staphylococcus aureus [10] = assay: Antibacterial activity against methicillin-resistant Staphylococcus aureus Ig5 clinical isolate after 18 hrs by MTT assay; details: Ig5, 18 h; procedure, shortened: as §3
Staphylococcus aureus [11] = assay: Antibacterial activity against Staphylococcus aureus XU212 after 18 hrs by MTT assay; details: XU212, 18 h; procedure, shortened: as §3
Staphylococcus aureus [12] = assay: Antibacterial activity against Staphylococcus aureus SA1199B after 18 hrs by MTT assay; procedure, shortened: as §3
Staphylococcus aureus [13] = assay: Antibacterial activity against Staphylococcus aureus EMRSA-15 after 18 hrs by MTT assay; details: EMRSA-15, 18 h; procedure, shortened: as §3
Staphylococcus aureus [14] = assay: Antibacterial activity against methicillin-resistant Staphylococcus aureus ATCC 43300 after 18 hrs by MTT assay; details: ATCC 43300, 18 h; procedure, shortened: as §3
Staphylococcus aureus [15] = assay: Antibacterial activity against Staphylococcus aureus ATCC 25923 after 18 hrs by MTT assay; details: ATCC 25923, 18 h; procedure, shortened: as §3
Staphylococcus aureus [16] = assay: Antibacterial activity against Staphylococcus aureus ATCC 29213 after 18 hrs by MTT assay; details: ATCC 29213, 18 h; procedure, shortened: as §3
Staphylococcus aureus [17] = assay: Antibacterial activity against Staphylococcus aureus RN4220 after 18 hrs by MTT assay; details: RN4220, 18 h; procedure, shortened: as §3
Staphylococcus aureus [18] = assay: Antibacterial activity against methicillin-resistant Staphylococcus aureus Ig5 clinical isolate assessed as reduction of microorganisms in biofilm at 150 ug/ml after 18 hrs by XTT assay relative to untreated control; parameters: scale not given: the % may be the effect or the level left; procedure, shortened: as §1
Staphylococcus aureus [19] = assay: Antibacterial activity against Staphylococcus aureus ATCC 43300 assessed as reduction of microorganisms in biofilm at 37.5 ug/ml after 18 hrs by XTT assay relative to untreated control; parameters: scale not given: the % may be the effect or the level left; procedure, shortened: as §1
Enterococcus faecalis [20] = assay: Antibacterial activity against Enterococcus faecalis ATCC 29212 assessed as reduction of microorganisms in biofilm at 37.5 ug/ml after 18 hrs by XTT assay relative to untreated control; parameters: scale not given: the % may be the effect or the level left; procedure, shortened: as §1
Staphylococcus aureus [21] = assay: Antibacterial activity against Staphylococcus aureus ATCC 29213 assessed as reduction of microorganisms in biofilm at 150 ug/ml after 18 hrs by XTT assay relative to untreated control; parameters: scale not given: the % may be the effect or the level left; procedure, shortened: as §1
Staphylococcus aureus [22] = assay: Antibacterial activity against Staphylococcus aureus Ig5 assessed as reduction of microorganisms in biofilm at 37.5 ug/mL after 18 hrs by XTT assay relative to untreated control; parameters: scale not given: the % may be the effect or the level left; procedure, shortened: as §1

Row | SMILES | MBIC (Staphylococcus aureus [5]) | MBIC (Enterococcus faecalis [6]) | MBIC (Staphylococcus aureus [7]) | MBIC (Staphylococcus aureus [8]) | MIC (Escherichia coli) | MIC (Enterococcus faecalis [9]) | MIC (Staphylococcus aureus [10]) | MIC (Staphylococcus aureus [11]) | MIC (Staphylococcus aureus [12]) | MIC (Staphylococcus aureus [13]) | MIC (Staphylococcus aureus [14]) | MIC (Staphylococcus aureus [15]) | MIC (Staphylococcus aureus [16]) | MIC (Staphylococcus aureus [17]) | further results
1 | C1CCC(NC2CCCCC2)CC1.CC(C)=CCC[C@]1(C)[C@@H](CC=C(C)C)C[C@]2(CC=C(C)C)C(=O)C(CC=C(C)C)=C(O)[C@@]1(C(=O)C(C)C)C2=O | 25 µg/mL | 25 µg/mL | 25 µg/mL | 25 µg/mL | inactive | 1 µg/mL | 1 µg/mL | 0.5 µg/mL | 2 µg/mL | 2 µg/mL | 1 µg/mL | 1 µg/mL | 1 µg/mL | – | Activity (Staphylococcus aureus [1]): 33%; Activity (Enterococcus faecalis [2]): 34%; Activity (Staphylococcus aureus [3]): 21%; Activity (Staphylococcus aureus [4]): 45%
2 | CCn1cc(C(=O)O)c(=O)c2cc(F)c(N3CCNCC3)cc21 [NORFLOXACIN] | – | – | – | – | – | 4 µg/mL (≈ 12.5 µM) | 2 µg/mL (≈ 6.26 µM) | 4 µg/mL (≈ 12.5 µM) | 32 µg/mL (≈ 100 µM) | 0.5 µg/mL (≈ 1.57 µM) | 4 µg/mL (≈ 12.5 µM) | 2 µg/mL (≈ 6.26 µM) | 2 µg/mL (≈ 6.26 µM) | 1 µg/mL (≈ 3.13 µM) | MIC (Escherichia coli; ATCC 25922, 18 h): 0.12 µg/mL (≈ 0.376 µM)
3 | C1CCC(NC2CCCCC2)CC1.CC(C)CCC[C@]1(C)[C@@H](CCC(C)C)C[C@@]2(CCC(C)C)C(=O)[C@]1(C(=O)C(C)C)C(=O)C(CCC(C)C)=C2O [OCTAHYDROHYPERFORIN DICYCLOHEXYLAMMONIUM SALT] | 37.5 µg/mL | 37.5 µg/mL | 150 µg/mL | 37.5 µg/mL | inactive | 4 µg/mL | 4 µg/mL | 1 µg/mL | 4 µg/mL | – | 4 µg/mL | 4 µg/mL | 4 µg/mL | 1 µg/mL | Activity (Staphylococcus aureus [18]): 45%; Activity (Staphylococcus aureus [19]): 47%; Activity (Enterococcus faecalis [20]): 45%; Activity (Staphylococcus aureus [21]): 52%; Activity (Staphylococcus aureus [22]): 52%
